In the EternaBench riboswitch data:

Tested on: MS2 coat protein
Assay: apparent Kd, MS2 coat protein; higher = weaker binding; RNA-MaP array; FMN 200 µM where present
Summary of the method: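 Binding was read on Illumina sequencing-chip clusters where stalled E. coli RNA polymerase had transcribed each design. A titration of SNAP-549-labelled MS2 coat protein began at 0.7 or 1.5 nM and doubled to 3 µM, once without ligand and once with constant ligand, in 100 mM Tris-HCl pH 7.5, 80 mM KCl, 4 mM MgCl2, BSA, DTT, yeast tRNA and Tween-20. The apparent Kd is the median of filtered per-cluster binding-curve fits, based on green signal normalised to red-channel RNA signal and control-cluster median Fmax.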

[1] = designed as: ON switch for flavin mononucleotide, no ligand
[2] = ligand present: flavin mononucleotide, designed as: ON switch for flavin mononucleotide
[3] = designed as: OFF switch for flavin mononucleotide, no ligand
[4] = ligand present: flavin mononucleotide, designed as: OFF switch for flavin mononucleotide

Sequence	apparent Kd [1]	apparent Kd [2]	apparent Kd [3]	apparent Kd [4]
UAAUCUCAGAUAGGAUAUAUAGGAUAACUUAAGACCUAACAUGAGGAUCACCCAUGUGAUUAUUCGUAGAAGGAUCAUUGAACU	254 nM	251 nM	–	–
GGAUUACAUGAGGAUCACCCAUGUGAGGAUAUCGAUGUCCUCAAUCAAGUGCGGGACUCGAGAAGGCACUUGGA	–	–	70.3 nM	30.9 nM
GGGUACAGCGGAGGAUAUCAUGUAAAUACAUGAGGAUCACCCAUGUCGAUGGAGACAUCGGAGAUUGAGAAGGCCGAUGUACCG	173 nM	9.99 nM	–	–
GCCUGCUGGCAAGGAUAUUCUGUGCGGUUCCGGCUCGUGUCUGUUACAUGAGGAUCACCCAUGUGGGAGAAGGUGUCUGUGGCC	–	–	6.21 nM	5.88 nM
GCACUGACAGGAUAUACAUGAGGAUCACCCAUGUGACCCUUACAGUACUCGCGUACUGGUAGAAGGGUCUGUGC	–	–	–	140 nM
GCAGGAUAAGUGAGGAUAUACCUAUGGAUACAUAGGUAGAAGGUACAUGAGGAUCACCCAUGUUCCUUACCUGC	–	–	11.9 nM	13.4 nM
UAUAUAUAGUAAGGAUAUAUAUUUUUUUUUUAAAUAGAAGGUACAGACAUGAGGAUCACCCAUGUUAUAAUAUGGACAUGUGGA	–	–	99 nM	136 nM
AAUAACAGAGGAUAUACUGUUUUAUGUAUUUAUUAUUUUAAACAUGAGGAUCACCCAUGUAGAAGGCUGAAUAA	–	–	21.9 nM	18.6 nM
CCUAAGGACACAGGAUAUAGCGUGGUGGCUGUGCUCCAACGGCGAGCGGCGCUAGAAGGGUGACCACAUGAGGAUCACCCAUGU	665 nM	177 nM	–	–
ACGCAUUGCCUUUGGUAGUGCGUUACAUGAGGAUCACCCAUGUAGGAUAUGGUAGGCAAAGCUUACCAGAAGGACAUGAUAAUU	–	–	49.5 nM	238 nM
CGAAACAACACAACGAAGCAGGUACCAGAAGGGACGGCGUCACAUGAGGAUCACCCAUGUUGCAGUCAGGAUAUGGGCCAUCCU	33.1 nM	6.95 nM	–	–
AAGUAGAACGUAGGAUAUCAAUGAGGAUCACCCUGAGAAGGACGUGAGGACAUGAGGAUCACCCAUGUGGAUCACCCAUGUCAU	–	–	157 nM	132 nM
GGAUAGGACAGAGGAUAUACCGAUAGGAGAUACUAUCGACUAUUCCUCACAUGAGGAUCACCCAUGUAGAAGGCUGUCCUAUCG	–	–	16.9 nM	58.1 nM
GAUCGUUUAGAGGAUAUCGUGCUAAACAUUACAUGAGAAGGCUAGACAUGAGGAUCACCCAUGUAUGCUCGUGA	–	–	15.5 nM	17.1 nM
GCGUAACAUGAGGAUCACCCAUGUGCCCGAGAAUUCGGGCCGAGAAGGGUGACCGGUCGUUUGGCACAGGAUAUCGACGUUGUG	31.5 nM	12.7 nM	–	–
CGAAAAUUUCAGAAGGACCAAUUCCACAUGAGGAUCACCCAUGUCGAUGGUAGGAUAUGGAGUUGUGGACAGGGUGGAUGUUCC	122 nM	12.6 nM	–	–
GGUCGGAAUUUCGACGGCCUGAGGGAGGAUAUACAAGGCCGGCGUCGCACAUGAGGAUCACCCAUGUAGAAGGCCCAAGGCCUG	–	–	6 nM	7.2 nM
CUGGGCGGAGGAUAUACAGGUUGGGCAUAAGUUCGGCUGGGACAUGAGGAUCACCCAUGUAGAAGGUUGUUUAG	–	–	25.3 nM	23.1 nM
UGAACUAUGUAGAAGGCCCGCAUGAAAAUGACGGGAGGAUAUACAUGAGGAUCACCCAUGUGAAGAGCAAGAGGGUUUAACAGA	–	–	282 nM	163 nM
AGGAGACAUGAGGAUCACCCAUGUGCACGUGGAGGAGGAUAUGCUAGUAGAAGAUAGAAAGCAGAAGGCCUAAGAA	69.2 nM	80.5 nM	–	–
AUUUUACAUGAGGAUCACCCAUGUUUUGGUGGAUCAGGAUAUAAAUUGAAUGAGUUUUAGUUAGAAGGGAUAUUUA	67.2 nM	99 nM	–	–

Sequence	apparent Kd [1]	apparent Kd [2]	apparent Kd [3]	apparent Kd [4]
UUAUUAUGUGUAGGAUAUGCAUAUUAUUAUUAUGCAGAAGGACAUGAGGAUCACCCAUGUAUAUUAUUAUUAUAUAUUAUAUGU	–	–	21.1 nM	44.2 nM
AAGACAUGAGGAUCACCCAUGUAAAGACCGGUCGAUCAAGGUGAGGAUAUACAAUAAUUGAUAGGGUAGAAGGCACUGGGUUGA	286 nM	148 nM	–	–
AUUUUACAUGAGGAUCACCCAUGUUUUGGCGGGUCAGGAUAUAGAUCGGAUGAGUUCUGUCUAGAAGGGACAUGUU	49.7 nM	29.6 nM	–	–
GUCAGCUCGUGAGGAUAUACAACACUGCUUCGGCAGUGUAUUAAGCUCACAUGAGGAUCACCCAUGUAGAAGGCACGAGCUGAU	–	–	5.37 nM	11.2 nM
GUCGGAAACGACAAAAGUAUGGAUCCAGAAGGCAUGACACAUGAGGAUCACCCAUGUCUAAGAUAUGAGGAUAUGGAUCCAUAC	4.97 nM	4.71 nM	–	–
GGAUGACAAAGUCAUCCCUGACGGACAUGAGGAUCACCCAUGUAGGAUAUGCUACUCAAAGAGUAGCAGAAGGACAUGUGUCUU	–	–	35.5 nM	206 nM
AAGGAAACCACAGGAUAUGGCUAGCAUAGCUAGCCAGAAGGGUGGUCGAAACCAUGUAAAUACAUGAGGAUCACCCAUGUGUCC	189 nM	271 nM	–	–
GCUUGUGAAGGAUAUACUGGCGGCAUGCGCUCGGCACGCGCACAUGAGGAUCACCCAUGUAGAAGGUCAAACGU	–	–	22.4 nM	22.8 nM
GUAGCAUACAGAGGAUAUCUUAACCGGAAACGGACAUGAGGAUCACCCAUGUGGCGAAAGCCUAGGGAGAAGGCUGAAUGCUAC	10.2 nM	11.1 nM	–	–
GCGUUGUACGAGAAGGCCAAUACAUGAGGAUCACCCAUGUUAAGUUGUUUUGGAGGAUAUCGAUCACCUACAAUAAUGCAACGC	–	–	6.83 nM	5.9 nM
CUUUUGUGAGGAUAUCAGUAGUAAAAAAAUAUAAUUACUACUGAGAAGGCACAUGAGGAUCACCCAUGUUCCUC	–	–	36.8 nM	267 nM
CGCAUCUCUUCAAUUCCUUCACAUGAGGAUCACCCAUGUAGGGAGGAUAUGCAAGCCUAUUGGCGGCAGAAGGCCCUGCAAUGG	–	–	177 nM	86.9 nM
CACGGUGAUGUAGGAUAUACGCUGGAAUACAGCGUAGAAGGACAUGAGGAUCACCCAUGUAGAGUGUCUCCAAAUAACACCGUG	–	–	43 nM	293 nM
GAAUUCGCAUGAGGAUAUGCACUCAUUUCAUGUGCAGAAGGUAUAUCAUUAGACAUGAGGAUCACCCAUGUAUUGGUCAUUAAA	15.8 nM	13.9 nM	–	–
AUAGUGCGCGAGAAGGACGUACCACAUGAGGAUCACCCAUGUGUGGUACGUAGGAUAUUGCACAUGAGGAUCACCCAUGUGGAU	19.5 nM	34.6 nM	–	–
AAGAUACUUACAGGAUAUAGGGCAUAGGGUGCCCUAGAAGGGUGAACAUGAGGAUCACCCAUGUAUGUAUCAGAUUAGAAGGCA	53.3 nM	41.8 nM	–	–
AGUGACUACGUAGGAUAUUAAUUCAUGGACUACAUGAGGAUCACCCAUGUUUAUUUAACAUCAGCUGAGAAGGACGUGGUCACA	28.1 nM	10.6 nM	–	–
GGAGCCGGUACUGAGGAUAUUCAUAUUAAAACAUGAGGAUCACCCAUGUAGGCCAGAAGGCCUUGGGAGAAGGCGGACCAGCUCG	463 nM	32.8 nM	–	–
CCGGCUUAGGAGGAUAUAGGAGUCGAUAGACACCUAGAAGGCCUAACAUGAGGAUCACCCAUGUGUCCUACCGG	–	–	17.8 nM	61.5 nM
ACUAAUAAGUGAGGAUAUACAUAAUUCAUAUCAGUAGAAGGCACAAUCCUCUUUACAUGAGGAUCACCCAUGUUAUAUAUAUAA	–	–	73.8 nM	194 nM
AGUUUUGUACAUGAGGAUCACCCAUGUUAAUAUGUGGUAGUCAGAAGGCAUUGUUAGUGUUUAUAUGAGGAUAUGAUUAGGCAG	46.6 nM	24.6 nM	–	–
